# Screening results from PubChem.
# RGS4 act – potentiators or activators of RGS4; HEK293 M3R/inducible RGS4, carbachol calcium flux Fluo4; stronger effect = lower value; B-score at 10 µM; 0.92% of 310,000 active;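 active = B-score of the integrated calcium signal more than 4 SD below the library mean, with starting fluorescence not abnormally high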;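 also: negative B-score means reduced calcium response which marks RGS4 activation or potentiation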
#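 Detection: kinetic calcium fluorescence imaging with Fluo4-AM dye, 2 µM / Material: HEK293 cells with stable M3R and inducible RGS4 / Schedule: recording 10 s baseline at 1 Hz, 100 s post-agonist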
# MrgX1 allo act – allosterically activates human MrgX1 receptor signaling. Q96LB2. MrgX1-HEK293, Fluo-4 calcium flux, FDSS; stronger effect = higher value. B-score at 10 µM. 0.63% of 310,000 active. AID 588675;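 active = plate-corrected calcium response at least 3 library SD above typical, normal starting fluorescence, not activating the receptor alone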;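 also: compound read alongside a low EC10 to EC30 dose of BAM8-22 agonist; peak minus trough fluorescence over baseline measured at the second addition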
# MrgX1 antag – blocks BAM8-22 activation of human MrgX1 receptor; 1.3% of 310,000 active; AID 588676; Q96LB2; MRGX1-HEK293 calcium flux, Fluo-4, BAM8-22 antagonism; stronger effect = lower value; B-score at 10 µM;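 active = calcium-response B-score plate-corrected more than 3 library SD below zero, starting fluorescence within 5 deviations, no agonist response on first addition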;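 also: peak minus trough fluorescence over baseline after final BAM8-22 challenge near maximal dose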
# RGS4 block – human RGS4 inhibition; P49798; HEK293 M3R/RGS4 inducible, Fluo-4 calcium flux; stronger effect = higher value; triggered by carbachol at its EC20; B-score at 10 µM; 0.45% of 310,000 active; AID 463165;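 active = B-score, a plate-corrected calcium signal, over three deviations above library mean, with baseline fluorescence within five deviations of library mean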;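 also: RGS4 expression induced by doxycycline in cells with stable M3 receptor; B-score is computed from the integrated fluorescence ratio over baseline after carbachol; higher B-score means a larger calcium signal and so more RGS4 inhibition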
# Target sequence (P49798 whole entry, looked up): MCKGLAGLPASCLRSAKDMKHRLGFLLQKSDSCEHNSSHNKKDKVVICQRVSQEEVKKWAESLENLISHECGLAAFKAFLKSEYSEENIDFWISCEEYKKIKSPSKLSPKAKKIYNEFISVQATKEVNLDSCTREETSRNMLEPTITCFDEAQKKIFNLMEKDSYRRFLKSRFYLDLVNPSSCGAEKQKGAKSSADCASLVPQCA
# MrgX1 agonist – activates human MrgX1 receptor signaling. 0.44% of 310,000 active. B-score at 10 µM. MrgX1-HEK293 cells, Fluo-4 calcium fluorescence, agonist mode; stronger effect = higher value. Q96LB2;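 active = calcium response B-score plate-corrected fluorescence ratio at least 3 library SD, with starting fluorescence B-score inside 5 SD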
#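 Test system: Stable human MrgX1 HEK293 cell line | Schedule: Overnight plating before 1 h dye loading | Read-out basis: Baseline-normalised fluorescence change ratio, B-scored | Detection: Kinetic calcium dye fluorescence, Fluo-4 NW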
# RGS4 activ val – confirmation of RGS4 activators; AID 602282; 89% of 1,100 active; shares compounds with RGS4 act; HEK293 M3R/RGS4 inducible, carbachol calcium flux Fluo4; inhibition, % at 10 µM;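 active = inhibition above 3 SD of the buffer control wells, cut at about 41% in these data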;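 also: signal is the integrated peak-minus-minimum Fluo4 fluorescence over baseline ratio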
# M3R Ca counter – RGS4 activator counter-screen hit in non-induced cells; shares compounds with RGS4 act; HEK293 M3R non-induced RGS4, Fluo4 calcium flux; after carbachol challenge at its EC90; inhibition, % at 10 µM; 82% of 1,100 active;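 active = inhibition exceeding 3 SD of buffer-only control wells, cut at about 26% in these data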;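 also: percent drop in integrated peak-minus-baseline over baseline Fluo4 ratio after carbachol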
# A number is an active result; n = inactive; x = no result given. Hits are enriched below; roughly 3.5% of the tested compounds scored in any of these assays.
SMILES,RGS4 act,MrgX1 allo act,MrgX1 antag,RGS4 block,MrgX1 agonist,RGS4 activ val,M3R Ca counter
CC(=O)c1ccc(N2CCN(CC(O)COC(c3ccccc3)c3ccccc3)CC2)cc1 (configuration not stated),-7.71,n,n,n,n,61.5,83.8
Cc1ccc(C)c(S(=O)(=O)N2CCCC2CNC(=O)C(=O)NCCc2ccccc2)c1 (configuration not stated),-10,n,n,n,n,80,31
COc1cc(C)ccc1S(=O)(=O)N1CCN(C23CC4CC(CC(C4)C2)C3)CC1,-8.9,n,n,n,n,91.5,79.8
CCn1c(CC(=O)Nc2ccc(C)cc2)n[nH]c1=S,n,n,n,n,n,x,x
Cn1c(CCN2CCCCC2)nc2cc(NC(=O)COc3ccc([N+](=O)[O-])cc3)ccc21,n,n,n,n,n,x,x
Cc1ccc(C)c(N2CCN(C(=O)c3ccc(CS(=O)(=O)c4ccccc4C)o3)CC2)c1,-8.8,n,n,n,n,88,66
COc1cc(OC)cc(C(=O)NNC(=O)CN2C(=O)NC(C)(c3ccccc3)C2=O)c1 (configuration not stated),n,n,n,n,n,x,x
COc1ccc2c(c1)C=C([C@@H]1C[C@H]3CN(c4ccccc4)C(=O)[C@]34CCCN14)CO2,-10,n,n,n,n,70,84
CCCCC(O)(c1ccc(F)cc1)C(CN1CCOCC1)c1ccc(Cl)cc1 (configuration not stated),n,n,n,n,n,x,x
O=C(OCC(=O)N1CCc2ccccc21)c1c2c(nc3ccccc13)CCCCC2,-9.4,n,n,n,n,83,44
CC(=O)C(Sc1nnnn1-c1ccc(O)cc1)c1ccccc1 (configuration not stated),n,n,n,n,n,x,x
Cc1cc(N2CCCCC2)n2ncc(-c3ccc(Cl)cc3)c2n1,n,n,n,n,n,x,x
CN(C)CCCNC(=O)N1c2ccccc2Sc2ccccc21,-11,n,n,n,n,92,91
O=C1CSC(=S)N1/N=C/c1ccc(Cl)c([N+](=O)[O-])c1,n,n,n,n,n,x,x
CCOc1ccc(C2C(C#N)=C(N)Oc3cc(O)ccc32)cc1OCC (configuration not stated),n,n,n,n,n,x,x
CC(C)(C)C(=O)Nc1nnc(SCC(=O)NC2CCCC2)s1,n,n,n,n,n,x,x
CCCC(=O)NC(=S)Nc1cccc(Cl)c1N1CCCCC1,-8.9,n,n,n,n,94,64
COC(=O)c1ccc(N/C=C/C(=O)c2ccccc2)cc1,n,n,n,n,n,x,x
Cc1cc(C)n(-c2ccc(C(=O)Nc3ccc(C)c(S(=O)(=O)N4CCOCC4)c3)cc2)n1,-8.1,n,n,n,n,89,57
Cc1ccc(C)c(NC(=O)C(NCC(C)(C)N2CCOCC2)c2ccccc2)c1 (configuration not stated),-10.3,n,n,n,n,92.0,94.8
CCOC(=O)C1CCN(S(=O)(=O)c2ccc3c(c2)CC(C)N3C(=O)C2CCC2)CC1 (configuration not stated),-8.22,n,n,n,n,57.0,n
CC(C)C(NS(=O)(=O)c1cccs1)C(=O)NCCCN1CCCCCC1 (configuration not stated),n,n,n,n,n,x,x
CCOC(=O)COc1nc(-c2ccccc2)cc(-c2ccco2)c1C#N,-7.7,n,n,n,n,88,54
COc1ccc(/C=C/C(=O)Oc2cccc(/C=N/NC(=O)c3cccc(F)c3)c2)cc1,n,n,n,n,n,x,x
Cc1nc2sc(C)c(C)c2c(=O)o1,-8.5,n,n,n,n,n,n
Cc1cccc(C(=O)OC(C)C(=O)NC(=O)NC2CCCCC2)c1O (configuration not stated),n,n,n,n,n,x,x
c1ccc2c(c1)[nH]c1c(N3CCN(C4CCCCC4)CC3)ncnc12,-7.8,n,n,n,n,64,84
CC(=O)NCc1ccc(C(=O)CCl)s1,n,n,n,n,n,x,x
CCCCNc1c(-c2ccc(OC)c(Sc3ccc(OC)cc3)c2)nc2ccccn12,-11.1,n,n,n,n,91.0,71.3
